According to ChEMBL document CHEMBL1149102, “De novo design, synthesis, and pharmacology of alpha-melanocyte stimulating hormone analogues derived from somatostatin by a hybrid approach” (J Med Chem, 2004):

What was measured:
[1] = tested on: melanocyte-stimulating hormone receptor (Rana pipiens); assay: Maximum agonist response for frog skin melanocortin 1 receptor (MC1R); No activity up to 10^-5M
[2] = target: T1, Melanocortin receptor 3 (Rattus norvegicus, UniProt P32244); assay: Maximal agonist response at rat melanocortin 3 receptor (MC3R); type: functional
Method in brief: (§1)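 Cells stably expressing wild-type mouse (MC3R: rat) melanocortin receptor, transfected with 4 μg CRE/β-galactosidase reporter; 5000–15 000 cells plated, incubated overnight. At 48 h post-transfection, stimulated 6 h in DMEM with 0.1 mg/mL BSA and 0.1 mM IBMX; forskolin 10^-4 M reference.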

[3] = tested on: Melanocortin receptor 1 (Rana pipiens); assay: Inhibition of 1 nM alpha melanocortin stimulating hormone (MSH) from frog skin; antagonist
[4] = target: T2, Melanocyte-stimulating hormone receptor (Mus musculus, UniProt Q01727); assay: Maximal agonist response of mouse melanocortin 1 receptor (MC1R); type: functional
Method in brief: as §1

[5] = target: T3, Melanocortin receptor 5 (Mus musculus, UniProt P41149); assay: Maximum agonist response for mouse melanocortin 5 receptor (MC5R); type: functional
Method in brief: as §1

[6] = target: T4, Melanocortin receptor 4 (Mus musculus, UniProt P56450); assay: Effective concentration for maximum agonist response towards mouse melanocortin 4 receptor (MC4R); No activity up to 10^-5 M; type: functional
Method in brief: as §1

[7] = target: T2, Melanocyte-stimulating hormone receptor; assay: Effective concentration for maximum agonist response towards mouse melanocortin 1 receptor (MC1R); No activity up to 10^-5 M; type: functional
Method in brief: as §1

[8] = target: T1, Melanocortin receptor 3; assay: Effective concentration for maximum agonist response towards rat melanocortin 3 receptor (MC3R); No activity up to 10e-5 M; type: functional
Method in brief: as §1

[9] = target: T3, Melanocortin receptor 5; assay: Effective concentration for maximum agonist response towards mouse melanocortin 5 receptor (MC5R); No activity up to 10^-5 M; type: functional
Method in brief: as §1

[10] = tested on: melanocyte-stimulating hormone receptor (Rana pipiens); assay: Inhibition of 1 nM alpha melanocortin stimulating hormone from frog skin; No activity up to 10^-5 M.
[11] = target: T4, Melanocortin receptor 4; assay: Effective concentration for maximum agonist response towards mouse melanocortin 4 receptor; type: functional
Method in brief: as §1

T3 sequence (P41149 whole entry): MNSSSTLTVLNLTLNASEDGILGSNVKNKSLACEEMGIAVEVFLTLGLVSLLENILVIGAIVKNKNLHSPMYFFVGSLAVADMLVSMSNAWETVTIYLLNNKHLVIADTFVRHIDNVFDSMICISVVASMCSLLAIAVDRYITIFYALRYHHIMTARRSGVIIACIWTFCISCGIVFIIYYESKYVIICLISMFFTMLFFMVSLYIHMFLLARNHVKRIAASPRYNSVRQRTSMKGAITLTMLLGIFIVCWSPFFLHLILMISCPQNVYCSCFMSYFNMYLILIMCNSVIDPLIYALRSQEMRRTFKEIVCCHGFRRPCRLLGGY
T4 sequence (P56450 whole entry): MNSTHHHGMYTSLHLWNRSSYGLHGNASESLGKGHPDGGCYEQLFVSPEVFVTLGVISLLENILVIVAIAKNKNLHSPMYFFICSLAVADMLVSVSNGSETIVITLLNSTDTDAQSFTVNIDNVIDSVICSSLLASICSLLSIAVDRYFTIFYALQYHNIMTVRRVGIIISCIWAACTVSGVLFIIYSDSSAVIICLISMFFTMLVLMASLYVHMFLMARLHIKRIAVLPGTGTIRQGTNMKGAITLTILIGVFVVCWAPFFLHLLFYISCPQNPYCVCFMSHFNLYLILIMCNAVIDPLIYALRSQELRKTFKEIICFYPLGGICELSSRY
T1 sequence (P32244 whole entry): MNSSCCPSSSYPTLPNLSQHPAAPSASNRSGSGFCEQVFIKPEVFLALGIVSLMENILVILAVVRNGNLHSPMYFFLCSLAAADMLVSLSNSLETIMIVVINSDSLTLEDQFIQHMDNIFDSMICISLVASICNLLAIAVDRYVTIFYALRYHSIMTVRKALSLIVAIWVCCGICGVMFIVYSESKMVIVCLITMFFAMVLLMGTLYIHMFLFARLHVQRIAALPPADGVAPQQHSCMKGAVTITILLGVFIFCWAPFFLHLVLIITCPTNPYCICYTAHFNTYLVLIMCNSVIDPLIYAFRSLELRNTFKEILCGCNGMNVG
T2 sequence (Q01727 whole entry): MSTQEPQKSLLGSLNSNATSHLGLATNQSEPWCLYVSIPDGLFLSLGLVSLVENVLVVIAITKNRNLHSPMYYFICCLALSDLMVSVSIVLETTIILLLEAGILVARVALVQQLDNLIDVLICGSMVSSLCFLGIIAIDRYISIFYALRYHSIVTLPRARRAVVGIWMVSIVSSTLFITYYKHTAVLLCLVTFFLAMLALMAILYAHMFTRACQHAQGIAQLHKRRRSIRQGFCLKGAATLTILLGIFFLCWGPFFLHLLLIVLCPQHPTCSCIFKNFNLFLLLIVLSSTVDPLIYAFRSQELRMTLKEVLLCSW

With C[C@@H](O)[C@H](NC(=O)[C@H]1NC(=O)[C@H](Cc2c[nH]c3ccccc23)NC(=O)[C@H](CCCN=C(N)N)NC(=O)[C@@H](Cc2c[nH]c3ccccc23)NC(=O)[C@H](Cc2ccc(O)cc2)NC(=O)[C@@H](NC(=O)[C@H](N)Cc2ccccc2)CSSC1(C)C)C(N)=O the EC50 [1] was “Not Active”.

With C[C@@H](O)[C@H](NC(=O)[C@H]1CSSC(C)(C)[C@H](NC(=O)[C@H](N)Cc2ccccc2)C(=O)N[C@@H](Cc2c[nH]cn2)C(=O)N[C@@H](Cc2ccccc2)C(=O)N[C@@H](CCCN)C(=O)N[C@H](Cc2c[nH]c3ccccc23)C(=O)N1)C(N)=O the EC50 [2] was 59 nM, the IC50 [3] was “Antagonist” and the EC50 [4] was 490 nM. The EC50 [1] was “Not Active”, the EC50 [5] was 46 nM and the EC50 [6] was “Not Active”.

C[C@H](O)[C@@H](NC(=O)[C@H]1CSSC[C@H](NC(=O)[C@@H](N)Cc2ccccc2)C(=O)N[C@@H](Cc2c[nH]cn2)C(=O)N2Cc3ccccc3C[C@H]2C(=O)N[C@@H](CCCN=C(N)N)C(=O)N[C@H](Cc2c[nH]c3ccccc23)C(=O)N1)C(N)=O was tested, and the EC50 [7] was “Not Active”, the EC50 [8] was “Not Active” and the EC50 [9] was “Not Active”. For the same compound, the EC50 [1] was “Not Active” and the EC50 [6] was “Not Active”.

With C[C@@H](O)[C@H](NC(=O)[C@H]1NC(=O)[C@H]([C@@H](C)O)NC(=O)[C@H](CCCN=C(N)N)NC(=O)[C@@H](Cc2ccccc2)NC(=O)[C@H](Cc2ccccc2)NC(=O)[C@@H](NC(=O)[C@H](N)Cc2ccccc2)CSSC1(C)C)C(N)=O the IC50 [10] was “Not Active” and the EC50 [1] was “Not Active”.

C[C@@H](O)[C@H](NC(=O)[C@H]1NC(=O)[C@H]([C@@H](C)O)NC(=O)[C@H](CCCN=C(N)N)NC(=O)[C@@H](Cc2c[nH]c3ccccc23)NC(=O)[C@H](Cc2ccc(I)cc2)NC(=O)[C@@H](NC(=O)[C@H](N)Cc2ccccc2)CSSC1(C)C)C(N)=O was tested, and the EC50 [1] was “Not Active”.

For C[C@@H](O)[C@H](NC(=O)[C@@H]1CSSC[C@H](NC(=O)[C@H](N)Cc2ccccc2)C(=O)N[C@@H](Cc2c[nH]cn2)C(=O)N[C@@H](Cc2ccc(I)cc2)C(=O)N[C@@H](CCCN=C(N)N)C(=O)N[C@H](Cc2c[nH]c3ccccc23)C(=O)N1)C(N)=O, the IC50 [10] was “Not Active” and the EC50 [1] was “Not Active”.

With C[C@@H](O)[C@H](NC(=O)[C@H]1NC(=O)[C@H](CO)NC(=O)[C@H](CCCN=C(N)N)NC(=O)[C@@H](Cc2c[nH]c3ccccc23)NC(=O)[C@H](Cc2ccc(O)cc2)NC(=O)[C@@H](NC(=O)[C@H](N)Cc2ccccc2)CSSC1(C)C)C(N)=O the EC50 [1] was “Not Active”.

With C[C@@H](O)[C@H](NC(=O)[C@H]1CSSC[C@H](NC(=O)[C@H](N)Cc2ccccc2)C(=O)N[C@H](Cc2cnc[nH]2)C(=O)N[C@H](Cc2ccccc2)C(=O)N[C@@H](CCCNC(=N)N)C(=O)N[C@H](Cc2c[nH]c3ccccc23)C(=O)N1)C(N)=O the EC50 [2] was 0.23 nM, the IC50 [10] was “Not Active” and the EC50 [11] was 0.2 nM. For the same compound, the EC50 [4] was 0.23 nM and the EC50 [5] was 0.1 nM.

C[C@@H](O)[C@H](NC(=O)[C@@H]1CSSC[C@H](NC(=O)[C@H](N)Cc2ccccc2)C(=O)N[C@@H](Cc2c[nH]cn2)C(=O)N[C@@H](Cc2cccc3ccccc23)C(=O)N[C@@H](CCCN=C(N)N)C(=O)N[C@H](Cc2c[nH]c3ccccc23)C(=O)N1)C(N)=O was tested, and the IC50 [10] was “Not Active”.

For C[C@@H](O)[C@H](NC(=O)[C@@H]1CSSC[C@H](NC(=O)[C@H](N)Cc2ccccc2)C(=O)N[C@@H](Cc2c[nH]cn2)C(=O)N[C@H](Cc2ccc(Cl)cc2)C(=O)N[C@@H](CCCN=C(N)N)C(=O)N[C@@H](Cc2c[nH]c3ccccc23)C(=O)N1)C(N)=O, the IC50 [10] was “Not Active”.

Compound C[C@H](O)[C@@H](NC(=O)[C@H]1CSSC[C@H](NC(=O)[C@H](N)Cc2ccccc2)C(=O)N[C@@H](Cc2cnc[nH]2)C(=O)N[C@@H](Cc2ccc(Cl)cc2)C(=O)N[C@@H](CCCNC(=N)N)C(=O)N[C@H](Cc2c[nH]c3ccccc23)C(=O)N1)C(N)=O has an EC50 [2] of 7.3 nM, an EC50 [11] of 0.67 nM and an EC50 [4] of 0.37 nM. For the same compound, the EC50 [5] was 0.11 nM.

In the case of C[C@@H](O)[C@H](NC(=O)[C@@H]1CCSSC[C@H](NC(=O)[C@H](N)Cc2ccccc2)C(=O)N[C@@H](Cc2c[nH]cn2)C(=O)N[C@H](Cc2ccccc2)C(=O)N[C@@H](CCCN=C(N)N)C(=O)N[C@@H](Cc2c[nH]c3ccccc23)C(=O)N1)C(N)=O, the IC50 [10] is reported as “Not Active”.

C[C@@H](O)[C@H](NC(=O)[C@@H]1CCSSC[C@H](NC(=O)[C@H](N)Cc2ccccc2)C(=O)N[C@@H](Cc2cnc[nH]2)C(=O)N[C@H](Cc2ccccc2)C(=O)N[C@@H](CCCNC(=N)N)C(=O)N[C@@H](Cc2c[nH]c3ccccc23)C(=O)N1)C(N)=O showed an EC50 [11] of 51 nM, an EC50 [4] of 5.1 nM and an EC50 [5] of 2.2 nM.

Compound C[C@@H](O)[C@H](NC(=O)[C@H]1CCSSC[C@H](NC(=O)[C@@H](N)Cc2ccccc2)C(=O)N[C@@H](Cc2cnc[nH]2)C(=O)N[C@H](Cc2ccccc2)C(=O)N[C@@H](CCCNC(=N)N)C(=O)N[C@H](Cc2c[nH]c3ccccc23)C(=O)N1)C(N)=O has an EC50 [2] of 75 nM.

For C[C@@H](O)[C@H](NC(=O)[C@@H]1CSSC[C@@H](NC(=O)[C@H](N)Cc2ccccc2)C(=O)N[C@@H](Cc2c[nH]cn2)C(=O)N[C@@H](Cc2ccc3ccccc3c2)C(=O)N[C@@H](CCCN=C(N)N)C(=O)N[C@H](Cc2c[nH]c3ccccc23)C(=O)N1)C(N)=O, the IC50 [10] was “Not Active” and the EC50 [1] was “Not Active”.

With C[C@@H](O)[C@H](NC(=O)[C@H]1CSSC[C@H](NC(=O)[C@@H](N)Cc2ccccc2)C(=O)N[C@@H](Cc2c[nH]cn2)C(=O)N[C@H](Cc2ccccc2)C(=O)N[C@@H](CCCN=C(N)N)C(=O)N[C@H](Cc2c[nH]c3ccccc23)C(=O)N1)C(N)=O the IC50 [10] was “Not Active”.

For C[C@@H](O)[C@H](NC(=O)[C@@H]1NC(=O)[C@H](Cc2c[nH]c3ccccc23)NC(=O)[C@H](CCCN=C(N)N)NC(=O)[C@H](Cc2c[nH]c3ccccc23)NC(=O)[C@H](Cc2ccccc2)NC(=O)[C@@H](NC(=O)[C@H](N)Cc2ccccc2)CSSC1(C)C)C(N)=O, the EC50 [1] was “Not Active”.

C[C@@H](O)[C@H](NC(=O)[C@H]1CSSC[C@H](NC(=O)[C@H](N)Cc2ccccc2)C(=O)N[C@@H](Cc2c[nH]cn2)C(=O)N[C@@H](Cc2ccccc2)C(=O)N[C@@H](CCCN=C(N)N)C(=O)N[C@H](Cc2c[nH]c3ccccc23)C(=O)N1)C(N)=O was tested, and the EC50 [2] was 3 nM, the IC50 [10] was “Not Active” and the EC50 [11] was 1.4 nM. For the same compound, the EC50 [4] was 1.5 nM and the EC50 [5] was 0.12 nM.

For C[C@@H](O)[C@H](NC(=O)[C@@H]1CSSC[C@H](NC(=O)[C@H](N)Cc2ccccc2)C(=O)N[C@@H](Cc2c[nH]cn2)C(=O)N[C@@H](Cc2ccc(F)cc2)C(=O)N[C@@H](CCCN=C(N)N)C(=O)N[C@H](Cc2c[nH]c3ccccc23)C(=O)N1)C(N)=O, the IC50 [10] was “Not Active”.

C[C@@H](O)[C@H](NC(=O)[C@H]1NC(=O)[C@H](Cc2c[nH]c3ccccc23)NC(=O)[C@H](CCCNC(=N)N)NC(=O)[C@@H](Cc2ccccc2)NC(=O)[C@H](Cc2cnc[nH]2)NC(=O)[C@@H](NC(=O)[C@H](N)Cc2ccccc2)CSSC1(C)C)C(N)=O was tested, and the EC50 [11] was 20 nM, the EC50 [4] was 6.9 nM and the EC50 [5] was 0.14 nM.

With C[C@@H](O)[C@H](NC(=O)[C@H]1NC(=O)[C@H](Cc2c[nH]c3ccccc23)NC(=O)[C@H](CCCN=C(N)N)NC(=O)[C@@H](Cc2ccccc2)NC(=O)[C@H](Cc2c[nH]cn2)NC(=O)[C@@H](NC(=O)[C@H](N)Cc2ccccc2)CSSC1(C)C)C(N)=O the IC50 [10] was “Not Active”.

Work on C[C@@H](O)[C@H](NC(=O)[C@@H]1NC(=O)[C@@H](Cc2c[nH]c3ccccc23)NC(=O)[C@H](CCCNC(=N)N)NC(=O)[C@@H](Cc2ccccc2)NC(=O)[C@@H](Cc2cnc[nH]2)NC(=O)[C@@H](NC(=O)[C@H](N)Cc2ccccc2)CSSC1(C)C)C(N)=O yielded an EC50 [2] of 64 nM.

For C[C@@H](O)[C@H](NC(=O)[C@@H]1CCCCNC(=O)C[C@H](NC(=O)[C@H](N)Cc2ccccc2)C(=O)N[C@@H](Cc2cnc[nH]2)C(=O)N[C@H](Cc2ccccc2)C(=O)N[C@@H](CCCNC(=N)N)C(=O)N[C@@H](Cc2c[nH]c3ccccc23)C(=O)N1)C(N)=O, the EC50 [11] was 0.38 nM, the EC50 [4] was 0.047 nM and the EC50 [5] was 0.074 nM.

For C[C@@H](O)[C@H](NC(=O)[C@@H]1CCCCNC(=O)C[C@H](NC(=O)[C@H](N)Cc2ccccc2)C(=O)N[C@@H](Cc2c[nH]cn2)C(=O)N[C@H](Cc2ccccc2)C(=O)N[C@@H](CCCN=C(N)N)C(=O)N[C@@H](Cc2c[nH]c3ccccc23)C(=O)N1)C(N)=O, the IC50 [10] was “Not Active”.

Work on C[C@@H](O)[C@H](NC(=O)[C@H]1CCCCNC(=O)C[C@H](NC(=O)[C@@H](N)Cc2ccccc2)C(=O)N[C@@H](Cc2cnc[nH]2)C(=O)N[C@H](Cc2ccccc2)C(=O)N[C@@H](CCCNC(=N)N)C(=O)N[C@H](Cc2c[nH]c3ccccc23)C(=O)N1)C(N)=O yielded an EC50 [2] of 0.23 nM.

In the case of C[C@@H](O)[C@H](NC(=O)[C@H]1NC(=O)[C@H](Cc2c[nH]c3ccccc23)NC(=O)[C@H](CCCN=C(N)N)NC(=O)[C@@H](Cc2c[nH]c3ccccc23)NC(=O)[C@H](Cc2ccccc2)NC(=O)[C@@H](NC(=O)[C@H](N)Cc2ccccc2)CSSC1(C)C)C(N)=O, the EC50 [1] is reported as “Not Active”.
